ChEMBL document CHEMBL4732237, “Discovery of 4-alkoxy-2-aryl-6,7-dimethoxyquinolines as a new class of topoisomerase I inhibitors endowed with potent in vitro anticancer activity” (2021)

What was measured:
Type in all cases: functional
K562 = assay: Growth inhibition of human K562 cells at 10 uM incubated for 48 hrs by sulforhodamine B assay relative to control; conditions: read-out: GI
Method in brief: (§1)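 NCI-60 single-dose screen. Cells were grown in RPMI 1640 with 5% FBS and 2 mM L-glutamine and plated 24 h before drug addition. Compound was added at one concentration in DMSO-derived medium and incubated for 48 h at 37 °C in 5% CO2. Read-out was SRB protein stain at 515 nm. Result is percent growth versus the no-drug control and the time-zero cell count; values below 0 indicate lethality.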

SR [1] = assay: Growth inhibition of human SR cells at 10 uM incubated for 48 hrs by sulforhodamine B assay relative to control; conditions: read-out: GI
Method in brief: (§2)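 NCI one-dose screen. Cells grown in RPMI 1640 with 5% FBS and 2 mM L-glutamine, plated and incubated 24 h at 37 °C, 5% CO2. DMSO-dissolved drug added, then 48 h further incubation. Adherent cells fixed with cold TCA, suspension cells fixed after settling. Stained with 0.4% SRB, absorbance read at 515 nm. Reported as percent growth relative to no-drug control and time-zero cell number.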

SF-295 = assay: Growth inhibition of human SF-295 cells at 10 uM incubated for 48 hrs by sulforhodamine B assay relative to control; conditions: read-out: GI; method in brief: as §2
SNB-75 [2] = assay: Growth inhibition of human SNB-75 cells at 10 uM incubated for 48 hrs by sulforhodamine B assay relative to control; conditions: read-out: GI; method in brief: as §2
LOX IMVI [3] = assay: Growth inhibition of human LOX IMVI cells at 10 uM incubated for 48 hrs by sulforhodamine B assay relative to control; conditions: read-out: GI; method in brief: as §1
M14 = assay: Growth inhibition of human M14 cells at 10 uM incubated for 48 hrs by sulforhodamine B assay relative to control; conditions: read-out: GI; method in brief: as §1
UACC-62 [4] = assay: Growth inhibition of human UACC-62 cells at 10 uM incubated for 48 hrs by sulforhodamine B assay relative to control; conditions: read-out: GI
Method in brief: (§3)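 NCI one-dose screen across a 59-line panel. Cells were grown in RPMI 1640 with 5% FBS and 2 mM L-glutamine, plated and pre-incubated 24 h, then exposed to drug for 48 h at 37 °C, 5% CO2. Adherent cells were fixed with cold TCA (10% final), stained with 0.4% SRB in 1% acetic acid and read at 515 nm. Result is percent growth relative to no-drug control and time-zero cell count.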

OVCAR-3 = assay: Growth inhibition of human OVCAR-3 cells at 10 uM incubated for 48 hrs by sulforhodamine B assay relative to control; conditions: read-out: GI; method in brief: as §2
OVCAR-5 = assay: Growth inhibition of human OVCAR-5 cells at 10 uM incubated for 48 hrs by sulforhodamine B assay relative to control; conditions: read-out: GI; method in brief: as §2
OVCAR-8 [5] = assay: Growth inhibition of human OVCAR-8 cells at 10 uM incubated for 48 hrs by sulforhodamine B assay relative to control; conditions: read-out: GI; method in brief: as §2
SK-OV-3 = assay: Growth inhibition of human SK-OV-3 cells at 10 uM incubated for 48 hrs by sulforhodamine B assay relative to control; conditions: read-out: GI; method in brief: as §2
RXF 393 = assay: Growth inhibition of human RXF 393 cells at 10 uM incubated for 48 hrs by sulforhodamine B assay relative to control; conditions: read-out: GI; method in brief: as §2
TK-10 = assay: Growth inhibition of human TK-10 cells at 10 uM incubated for 48 hrs by sulforhodamine B assay relative to control; conditions: read-out: GI; method in brief: as §3
UO-31 = assay: Growth inhibition of human UO-31 cells at 10 uM incubated for 48 hrs by sulforhodamine B assay relative to control; conditions: read-out: GI; method in brief: as §3
SR [6] = assay: Growth inhibition of human SR cells incubated for 48 hrs by sulforhodamine B assay
Method in brief: (§4)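 NCI five-dose screen (0.01–100 µM; five concentrations plus control). Cells grown in RPMI 1640/5% FBS/2 mM L-glutamine and preincubated 24 h, with time-zero plates TCA-fixed. Drug exposure 48 h at 37 °C, followed by SRB protein staining and reading at 515 nm. GI50 is the concentration at [(Ti-Tz)/(C-Tz)]×100 = 50.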

EKVX = assay: Growth inhibition of human EKVX cells incubated for 48 hrs by sulforhodamine B assay
Method in brief: (§5)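 NCI five-dose screen covering 0.01–100 µM, prepared as 10-fold or ½-log dilutions from DMSO stock. Cells in RPMI 1640 with 5% FBS were exposed for 48 h at 37 °C after 24 h preincubation. Adherent cells were fixed with TCA (final 10%) and suspension cells were settled before fixing. Stain was SRB, read at 515 nm. GI50 = 50% reduction in net protein increase versus control, with Tz taken at drug addition.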

HOP-62 = assay: Growth inhibition of human HOP-62 cells incubated for 48 hrs by sulforhodamine B assay; method in brief: as §5
NCI-H23 = assay: Growth inhibition of human NCI-H23 cells incubated for 48 hrs by sulforhodamine B assay; method in brief: as §4
NCI-H322M = assay: Growth inhibition of human NCI-H322M cells incubated for 48 hrs by sulforhodamine B assay; method in brief: as §4
NCI-H460 = assay: Growth inhibition of human NCI-H460 cells incubated for 48 hrs by sulforhodamine B assay; method in brief: as §4
HCT-116 = assay: Growth inhibition of human HCT-116 cells incubated for 48 hrs by sulforhodamine B assay; method in brief: as §5
HCT-15 = assay: Growth inhibition of human HCT-15 cells incubated for 48 hrs by sulforhodamine B assay; method in brief: as §5
SNB-75 [7] = assay: Growth inhibition of human SNB-75 cells incubated for 48 hrs by sulforhodamine B assay; method in brief: as §4
U-251 = assay: Growth inhibition of human U-251 cells incubated for 48 hrs by sulforhodamine B assay
Method in brief: (§6)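 NCI five-dose assay, with drug stocks in DMSO diluted in medium to five concentrations (10-fold or ½-log series). Cells in RPMI 1640/5% FBS were pre-incubated 24 h, and time-zero plates were TCA-fixed at drug addition. After 48 h at 37 °C, cells were TCA-fixed, SRB-stained and read at 515 nm. GI50 is from [(Ti-Tz)/(C-Tz)]×100 = 50, TGI from Ti = Tz, and LC50 from [(Ti-Tz)/Tz]×100 = -50.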

LOX IMVI [8] = assay: Growth inhibition of human LOX IMVI cells incubated for 48 hrs by sulforhodamine B assay; method in brief: as §5
Malme-3M = assay: Growth inhibition of human Malme-3M cells incubated for 48 hrs by sulforhodamine B assay; method in brief: as §4
SK-MEL-28 = assay: Growth inhibition of human SK-MEL-28 cells incubated for 48 hrs by sulforhodamine B assay; method in brief: as §4
SK-MEL-5 = assay: Growth inhibition of human SK-MEL-5 cells incubated for 48 hrs by sulforhodamine B assay; method in brief: as §4
UACC-62 [9] = assay: Growth inhibition of human UACC-62 cells incubated for 48 hrs by sulforhodamine B assay; method in brief: as §6
OVCAR-8 [10] = assay: Growth inhibition of human OVCAR-8 cells incubated for 48 hrs by sulforhodamine B assay; method in brief: as §4
786-0 = assay: Growth inhibition of human 786-0 cells incubated for 48 hrs by sulforhodamine B assay; method in brief: as §5
SN12C = assay: Growth inhibition of human SN12C cells incubated for 48 hrs by sulforhodamine B assay; method in brief: as §4
MCF7 = assay: Growth inhibition of human MCF7 cells incubated for 48 hrs by sulforhodamine B assay; method in brief: as §5
MDA-MB-231 = assay: Growth inhibition of human MDA-MB-231 cells incubated for 48 hrs by sulforhodamine B assay; method in brief: as §5

Which results are given for `COc1cc2nc(-c3ccc(Cl)cc3)cc(OCCCN3CCCC3)c2cc1OC`?
inhibition of growth at 10 µM (K562): 62%; inhibition of growth at 10 µM (SR [1]): 62%; inhibition of growth at 10 µM (SF-295): 62%; inhibition of growth at 10 µM (SNB-75 [2]): 62%; inhibition of growth at 10 µM (LOX IMVI [3]): 62%; inhibition of growth at 10 µM (M14): 62%; inhibition of growth at 10 µM (UACC-62 [4]): 62%; inhibition of growth at 10 µM (OVCAR-3): 62%; inhibition of growth at 10 µM (OVCAR-5): 62%; inhibition of growth at 10 µM (OVCAR-8 [5]): 62%; inhibition of growth at 10 µM (SK-OV-3): 62%; inhibition of growth at 10 µM (RXF 393): 62%; inhibition of growth at 10 µM (TK-10): 62%; inhibition of growth at 10 µM (UO-31): 62%; GI50 (SR [6]): 251 nM; GI50 (EKVX): 1210 nM; GI50 (HOP-62): 1380 nM; GI50 (NCI-H23): 2450 nM; GI50 (NCI-H322M): 3360 nM; GI50 (NCI-H460): 823 nM; GI50 (HCT-116): 699 nM; GI50 (HCT-15): 567 nM; GI50 (SNB-75 [7]): 1730 nM; GI50 (U-251): 1790 nM; GI50 (LOX IMVI [8]): 191 nM; TGI (LOX IMVI [8]): 446 nM; GI50 (Malme-3M): 1680 nM; GI50 (SK-MEL-28): 1480 nM; GI50 (SK-MEL-5): 961 nM; GI50 (UACC-62 [9]): 2030 nM; GI50 (OVCAR-8 [10]): 1190 nM; GI50 (786-0): 2780 nM; GI50 (SN12C): 914 nM; GI50 (MCF7): 1330 nM; GI50 (MDA-MB-231): 907 nM
